According to ChEMBL document CHEMBL4477178, “Biflorin, Isolated from the Flower Buds of Syzygium aromaticum L., Suppresses LPS-Induced Inflammatory Mediators via STAT1 Inactivation in Macrophages and Protects Mice from Endotoxin Shock” (J Nat Prod, 2016):

Tests used:
[1] = system: RAW264.7; experiment: Antiinflammatory activity in mouse RAW264.7 cells assessed as inhibition of LPS-induced PGE2 production preincubated for 1 hr followed by LPS challenge for 24 hrs by ELISA method; type: functional, cell-based
Outline: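 RAW 264.7 cells in DMEM with 10% FBS, plated at 2 × 10^5 cells/mL and incubated overnight. Pretreated with compound (15, 30 or 60 μM) for 1 h, then LPS 10 ng/mL for 24 h. PGE2 measured by competitive colorimetric ELISA, TNF-α and IL-6 by ELISA, in diluted medium. NS-398 3 μM as positive control for PGE2. Mean ± SD, three independent experiments; IC50 given for PGE2.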

[2] = system: RAW264.7; experiment: Antiinflammatory activity in mouse RAW264.7 cells assessed as inhibition of LPS-induced nitric oxide production preincubated for 1 hr followed by LPS challenge for 24 hrs by Griess assay; type: functional, cell-based
Outline: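 RAW 264.7 cells plated at 2 × 10^5 cells/mL and incubated overnight. Compound given at 15, 30 or 60 μM for 1 h, then LPS 10 ng/mL for 24 h. Nitrite in the medium measured by Griess reagent (10 min, room temperature, A540) against a NaNO2 standard. L-NIL 20 μM as positive control; IC50 derived; three independent experiments.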

[3] = system: Rattus norvegicus; experiment: Antiinflammatory activity in Sprague-Dawley rat assessed as reduction in carrageenan induced paw edema at 100 mg/kg, po administered 1 hr before carrageenan challenge measured at 3 hrs post challenge; type: functional
Outline: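 Carrageenan paw edema in SD rats: ibuprofen 100 mg/kg p.o. as reference. Carrageenan (1% in saline, 0.1 mL) injected into the right hind paw. Volume measured by plethysmometer at 1, 3 and 5 h; seven rats per group.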

[4] = system: Rattus norvegicus; experiment: Antiinflammatory activity in Sprague-Dawley rat assessed as inhibition of croton oil-induced ear edema at 100 mg/kg, po administered 1 hr before croton oil challenge measured after 3 hrs post challenge; type: functional
Outline: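 Croton-oil ear edema in male SD rats: ibuprofen 100 mg/kg p.o. given as reference. Croton oil (5% in 100 μL acetone) applied to the right ear, acetone to the left. Thickness of 6 mm ear punches measured 3 h after application; seven rats per group.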

| Structure (SMILES) | IC50 [1] [µM] | IC50 [2] [µM] | inhibition in vivo at 100 mg/kg [3] [%] | inhibition in vivo at 100 mg/kg [4] [%] |
| --- | --- | --- | --- | --- |
| Cc1cc(=O)c2c(O)cc(O)c([C@@H]3O[C@H](CO)[C@@H](O)[C@H](O)[C@H]3O)c2o1 | 46 | > 60 | – | – |
| CC(C)Cc1ccc(C(C)C(=O)O)cc1 (centres undefined) [IBUPROFEN] | – | – | 68 | 78.2 |
